Tests used:
[1] = test system: HEK293 cells; assay: MTT cytotoxicity assay; format: cell-based; settings: 0.0001 nM–10 μM, 24 h
Method in brief: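 HEK293 plated at 7500 cells/well and grown 24 h at 37 °C, 5% CO2. Exposed to compound 0.0001 nM–10 μM for 24 h at 37 °C. Viability read by MTT on a multimode plate reader.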

[2] = target: T1, TNFR2 (Homo sapiens, UniProt P20333); assay: RelB transcription factor activity assay; format: cell-based; settings: HUVEC cells, 250 nM, densitometry
T1 sequence (P20333 23-461): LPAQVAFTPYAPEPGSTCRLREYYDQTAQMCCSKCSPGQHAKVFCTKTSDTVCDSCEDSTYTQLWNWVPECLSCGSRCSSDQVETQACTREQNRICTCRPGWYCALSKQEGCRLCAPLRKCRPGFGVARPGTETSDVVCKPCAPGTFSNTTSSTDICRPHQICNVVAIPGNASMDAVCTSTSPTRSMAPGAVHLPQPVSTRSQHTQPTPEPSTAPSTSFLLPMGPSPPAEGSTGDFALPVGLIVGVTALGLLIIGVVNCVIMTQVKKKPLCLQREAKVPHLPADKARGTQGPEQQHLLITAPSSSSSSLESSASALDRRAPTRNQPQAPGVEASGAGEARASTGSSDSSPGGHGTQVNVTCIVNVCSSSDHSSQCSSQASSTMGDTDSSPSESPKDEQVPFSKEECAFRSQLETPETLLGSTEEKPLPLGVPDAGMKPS
Method in brief: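 HUVEC grown on gelatin-coated dishes in EGM-2 with 2% FBS, plated 1 million/well overnight, then transfected with 0.5 μg membrane TNF plasmid. After 6 h, medium replaced and compound (250 nM) added overnight. Lysates in native buffer, BCA, SDS–PAGE, immunoblotted for RelB; bands quantified by densitometry.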

[3] = test system: TRADD; assay: TRADD-induced NF-κB activation assay; format: cell-based; settings: HEK293 cells overexpressing TRADD, 0.01 to 500 nM, without TNF
Method in brief: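 HEK293 (0.8 million/well, six-well) transfected with 1 μg NF-κB firefly reporter, 0.1 μg Renilla reporter, 1 μg TRADD plasmid and 0.4 μg empty vector (2.5 μg total); controls received empty vector instead of TRADD. Replated at 7500 cells/well after 3 h. Compound 0.01–500 nM or DMSO added 5 h later. Dual luciferase read 24 h post-treatment. Means ± SD, three experiments.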

[4] = target: T2, TNFR1 (Homo sapiens, UniProt P19438); assay: IκB degradation assay; format: cell-based; settings: HEK293 cells, 0.01 to 500 nM
T2 sequence (P19438 30-455): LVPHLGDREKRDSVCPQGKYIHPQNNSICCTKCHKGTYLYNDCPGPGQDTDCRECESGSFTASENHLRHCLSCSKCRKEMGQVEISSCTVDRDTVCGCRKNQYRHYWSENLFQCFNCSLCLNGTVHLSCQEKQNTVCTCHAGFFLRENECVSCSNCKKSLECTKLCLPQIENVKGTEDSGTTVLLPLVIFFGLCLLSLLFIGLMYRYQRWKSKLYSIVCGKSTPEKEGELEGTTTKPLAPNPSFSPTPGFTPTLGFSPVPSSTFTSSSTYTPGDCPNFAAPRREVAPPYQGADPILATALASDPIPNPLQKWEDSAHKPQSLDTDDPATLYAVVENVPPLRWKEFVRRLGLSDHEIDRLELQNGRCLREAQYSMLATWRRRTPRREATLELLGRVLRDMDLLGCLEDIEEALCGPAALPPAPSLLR
Method in brief: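 HEK293 seeded at 0.4 million/mL in six-well plates overnight, then given compound 0.01–500 nM or DMSO for 2 h, then TNF 10 ng/mL for 30 min. Lysis in native buffer with protease inhibitor, 30 min on ice; BCA. 80 μg protein run on SDS–PAGE, immunoblotted for IκBα and β-actin. Bands quantified by densitometry (n = 3).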

[5] = Solubility by dynamic light scattering; format: physicochemical
[6] = test system: IL-1α-induced NF-κB activation; assay: IL-1α-induced NF-κB activation assay; format: cell-based; settings: HEK293 cells, IL-1α 10 ng/mL, 0.01 to 500 nM, 24 h
Method in brief: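 HEK293 cells were transfected with NF-κB firefly/Renilla luciferase reporters and replated next day at 7500 cells/well in phenol red–free DMEM. Compound 0.01–500 nM or DMSO was incubated with or without IL-1α 10 ng/mL for 24 h at 37 °C. Sequential firefly and Renilla luminescence read with Dual-Glo reagents. Means ± SD of three experiments.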

[7] = test system: TNF; settings: read-out: EC50, inhibition of NF-κB; cited from earlier work

| Structure (SMILES) | cytotoxicity (MTT) [1] | effect on membrane TNF-TNFR2-induced activation of RelB [2] | effect on TRADD-induced NF-κB activation [3] | extent of inhibition of TNF-induced IκB degradation [4] | aggregation by DLS at 200 μM [5] | effect on IL-1α-induced NF-κB activation [6] | EC50 [7] [nM] |
| --- | --- | --- | --- | --- | --- | --- | --- |
| COc1cc(C(=O)NS(=O)(=O)c2ccccc2C)ccc1Cc1cn(C)c2ccc(NC(=O)OC3CCCC3)cc12 [zafirlukast] | No appreciable cytotoxicity | minimal effect | little effect | partially inhibited | aggregation | failed to mitigate | – |
| Cc1ccc(C)c(Cn2c(C(O)c3ccncc3)nc3ccc(-c4cnn(C)c4)cc32)c1 (stereo not shown) [UCB-9260] | – | – | – | – | – | – | 250 |

Source: publication PMC10288500 (ACS Bio & Med Chem Au, 2023)
